Experimental data from the M2OR odorant receptor database.
Changes are numbered by the printed parent chain.

What was measured:
Conditions in all cases: stereoisomer not certain
OR5K1 (Homo sapiens) = target: T1, OR5K1 (Homo sapiens) (UniProt Q8NHB7)
T1 sequence (whole entry): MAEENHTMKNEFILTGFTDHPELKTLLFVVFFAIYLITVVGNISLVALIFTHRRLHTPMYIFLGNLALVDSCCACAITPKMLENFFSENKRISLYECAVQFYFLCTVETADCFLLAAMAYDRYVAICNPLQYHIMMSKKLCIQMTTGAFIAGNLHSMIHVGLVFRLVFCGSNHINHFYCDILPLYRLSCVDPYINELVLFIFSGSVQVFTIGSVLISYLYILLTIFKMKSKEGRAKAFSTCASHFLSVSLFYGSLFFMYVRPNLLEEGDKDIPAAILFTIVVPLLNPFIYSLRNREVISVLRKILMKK
How it was run: (§1)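 Each entry records the cell line, G-protein, co-transfected protein and tags used. Methods varied with the source, often transient luciferase assays in mammalian cell lines. A receptor–molecule pair is called responsive (active) if the original authors judged its signal statistically different from baseline and non-responsive (inactive) otherwise.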

OR5H1 = system: T2, OR5H1
T2 sequence (whole entry): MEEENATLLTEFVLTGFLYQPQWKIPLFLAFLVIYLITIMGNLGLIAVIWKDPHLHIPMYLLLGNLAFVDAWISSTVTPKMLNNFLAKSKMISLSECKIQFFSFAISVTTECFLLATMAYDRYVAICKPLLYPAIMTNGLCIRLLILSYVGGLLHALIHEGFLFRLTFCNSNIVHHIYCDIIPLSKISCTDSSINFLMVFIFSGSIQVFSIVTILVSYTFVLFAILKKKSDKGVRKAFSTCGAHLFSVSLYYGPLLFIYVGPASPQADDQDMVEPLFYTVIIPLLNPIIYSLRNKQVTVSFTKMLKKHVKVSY
How it was run: as §1

OR5H2 = system: T3, OR5H2
T3 sequence (whole entry): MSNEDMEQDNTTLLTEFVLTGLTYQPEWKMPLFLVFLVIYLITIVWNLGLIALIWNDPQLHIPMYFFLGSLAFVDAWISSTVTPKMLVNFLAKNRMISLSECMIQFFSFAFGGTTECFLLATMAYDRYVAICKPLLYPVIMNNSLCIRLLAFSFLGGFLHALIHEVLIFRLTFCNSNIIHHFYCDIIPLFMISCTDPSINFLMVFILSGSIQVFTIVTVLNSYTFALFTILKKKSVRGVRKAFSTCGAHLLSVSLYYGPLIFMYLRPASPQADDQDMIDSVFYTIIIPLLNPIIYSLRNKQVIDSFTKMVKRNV
How it was run: as §1

OR5H6 (Homo sapiens) = target: T4, OR5H6 (Homo sapiens) (UniProt Q8NGV6)
T4 sequence (whole entry): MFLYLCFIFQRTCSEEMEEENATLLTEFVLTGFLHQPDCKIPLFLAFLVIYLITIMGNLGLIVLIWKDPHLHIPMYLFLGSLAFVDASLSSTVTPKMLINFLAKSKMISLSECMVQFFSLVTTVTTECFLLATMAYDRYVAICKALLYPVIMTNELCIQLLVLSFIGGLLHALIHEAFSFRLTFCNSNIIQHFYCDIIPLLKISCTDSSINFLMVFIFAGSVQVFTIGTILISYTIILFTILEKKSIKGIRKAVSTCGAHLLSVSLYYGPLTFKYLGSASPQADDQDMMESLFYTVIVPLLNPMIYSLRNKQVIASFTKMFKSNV
How it was run: as §1

OR5I1 (Homo sapiens) = target: T5, OR5I1 (Homo sapiens) (UniProt Q13606)
T5 sequence (whole entry): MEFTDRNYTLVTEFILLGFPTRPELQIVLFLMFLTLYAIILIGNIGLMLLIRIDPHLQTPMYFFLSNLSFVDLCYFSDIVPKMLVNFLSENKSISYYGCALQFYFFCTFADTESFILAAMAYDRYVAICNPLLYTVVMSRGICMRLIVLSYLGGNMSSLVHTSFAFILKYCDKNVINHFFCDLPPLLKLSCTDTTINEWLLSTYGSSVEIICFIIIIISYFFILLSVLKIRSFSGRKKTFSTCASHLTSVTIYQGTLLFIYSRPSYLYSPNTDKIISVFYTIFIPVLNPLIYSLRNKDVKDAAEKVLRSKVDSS
How it was run: as §1

OR5J2 (Homo sapiens) = target: T6, OR5J2 (Homo sapiens) (UniProt Q8NH18)
T6 sequence (whole entry): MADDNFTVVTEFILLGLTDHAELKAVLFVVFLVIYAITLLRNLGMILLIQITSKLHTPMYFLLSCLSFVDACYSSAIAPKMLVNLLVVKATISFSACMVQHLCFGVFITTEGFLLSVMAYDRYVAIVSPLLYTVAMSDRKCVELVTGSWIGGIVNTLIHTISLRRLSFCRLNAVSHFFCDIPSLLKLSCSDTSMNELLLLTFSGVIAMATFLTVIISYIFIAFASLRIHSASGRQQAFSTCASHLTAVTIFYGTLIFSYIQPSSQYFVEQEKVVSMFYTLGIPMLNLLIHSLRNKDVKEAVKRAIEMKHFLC
How it was run: as §1

OR5K2 (Homo sapiens) = target: T7, OR5K2 (Homo sapiens) (UniProt Q8NHB8)
T7 sequence (whole entry): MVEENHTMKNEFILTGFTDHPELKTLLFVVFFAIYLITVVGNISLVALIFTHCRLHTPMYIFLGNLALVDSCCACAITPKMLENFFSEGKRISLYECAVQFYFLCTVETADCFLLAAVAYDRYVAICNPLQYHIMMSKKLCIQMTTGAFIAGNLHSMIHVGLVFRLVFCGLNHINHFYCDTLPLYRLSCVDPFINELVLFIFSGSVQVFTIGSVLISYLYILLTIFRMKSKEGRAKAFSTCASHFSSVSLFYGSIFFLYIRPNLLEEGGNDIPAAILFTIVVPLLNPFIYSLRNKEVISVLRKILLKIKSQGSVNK
How it was run: as §1

OR5K2 L197M = system: T8, OR5K2 L197M
T8 sequence (whole entry): T7 sequence (whole entry) with L197M
How it was run: as §1

OR5H8 (Homo sapiens) = OR5H8 (Homo sapiens) (UniProt P0DN80)
OR5H8 (Homo sapiens), sequence (P0DN80 whole entry): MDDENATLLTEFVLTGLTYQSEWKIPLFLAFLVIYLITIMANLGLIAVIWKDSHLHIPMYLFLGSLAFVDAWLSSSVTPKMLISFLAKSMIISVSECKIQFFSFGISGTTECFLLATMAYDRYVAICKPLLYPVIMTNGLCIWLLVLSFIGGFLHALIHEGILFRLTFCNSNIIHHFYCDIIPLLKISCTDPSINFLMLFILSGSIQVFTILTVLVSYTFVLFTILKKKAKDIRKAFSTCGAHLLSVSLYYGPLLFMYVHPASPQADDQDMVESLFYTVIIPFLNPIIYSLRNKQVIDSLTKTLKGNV
How it was run: as §1

SMILES: C=Cc1ccc(O)c(OC)c1
- odorant receptor agonist call (OR5K1 (Homo sapiens)): inactive

SMILES: CC1=C(O)C(=O)OC1C (centres undefined)
- odorant receptor agonist call (OR5H1): inactive
- odorant receptor agonist call (OR5H2): inactive
- odorant receptor agonist call (OR5H6 (Homo sapiens)): inactive
- odorant receptor agonist call (OR5I1 (Homo sapiens)): inactive
- odorant receptor agonist call (OR5J2 (Homo sapiens)): inactive
- odorant receptor agonist call (OR5K1 (Homo sapiens)): inactive
- odorant receptor agonist call (OR5K2 (Homo sapiens)): inactive
- odorant receptor agonist call (OR5K2 L197M): inactive

SMILES: CCC=CCCC=CCO
- odorant receptor agonist call (OR5K1 (Homo sapiens)): inactive

SMILES: CCC(=O)C(C)=O
- odorant receptor agonist call (OR5K1 (Homo sapiens)): inactive

SMILES: CCCCCCCC1CCC(=O)O1 (centres undefined)
- odorant receptor agonist call (OR5K1 (Homo sapiens)): inactive

SMILES: CCCCC(=O)O
- odorant receptor agonist call (OR5K1 (Homo sapiens)): inactive

SMILES: CCC(C)CCC(=O)[O-] (centres undefined)
- odorant receptor agonist call (OR5K1 (Homo sapiens)): inactive

SMILES: CCC1OC(=O)C(O)=C1C (centres undefined)
- odorant receptor agonist call (OR5H1): inactive
- odorant receptor agonist call (OR5H2): inactive
- odorant receptor agonist call (OR5H6 (Homo sapiens)): inactive
- odorant receptor agonist call (OR5I1 (Homo sapiens)): inactive
- odorant receptor agonist call (OR5J2 (Homo sapiens)): inactive
- odorant receptor agonist call (OR5K1 (Homo sapiens)): inactive
- odorant receptor agonist call (OR5K2 (Homo sapiens)): inactive
- odorant receptor agonist call (OR5K2 L197M): inactive

SMILES: CCCCCCC=CCCC=O
- odorant receptor agonist call (OR5H2): inactive
- odorant receptor agonist call (OR5H6 (Homo sapiens)): inactive
- odorant receptor agonist call (OR5I1 (Homo sapiens)): inactive
- odorant receptor agonist call (OR5J2 (Homo sapiens)): inactive
- odorant receptor agonist call (OR5K1 (Homo sapiens)): inactive
- odorant receptor agonist call (OR5K2 (Homo sapiens)): inactive
- odorant receptor agonist call (OR5K2 L197M): inactive

SMILES: C=Cc1ccc(O)cc1
- odorant receptor agonist call (OR5K1 (Homo sapiens)): inactive

SMILES: CCCC(S)CCOC(C)=O (centres undefined)
- odorant receptor agonist call (OR5H1): inactive
- odorant receptor agonist call (OR5H2): inactive
- odorant receptor agonist call (OR5H6 (Homo sapiens)): inactive
- odorant receptor agonist call (OR5I1 (Homo sapiens)): inactive
- odorant receptor agonist call (OR5J2 (Homo sapiens)): inactive
- odorant receptor agonist call (OR5K1 (Homo sapiens)): inactive
- odorant receptor agonist call (OR5K2 (Homo sapiens)): inactive
- odorant receptor agonist call (OR5K2 L197M): inactive

SMILES: CCCCCC=CC=O
- odorant receptor agonist call (OR5K1 (Homo sapiens)): inactive

SMILES: CCC(S)C(C)=O (centres undefined)
- odorant receptor agonist call (OR5K1 (Homo sapiens)): inactive

SMILES: CC(C)=CCCC(C)=CCO
- odorant receptor agonist call (OR5K1 (Homo sapiens)): inactive

SMILES: CCC(S)C(C)CO (centres undefined)
- odorant receptor agonist call (OR5H2): inactive
- odorant receptor agonist call (OR5H6 (Homo sapiens)): inactive
- odorant receptor agonist call (OR5J2 (Homo sapiens)): inactive
- odorant receptor agonist call (OR5K1 (Homo sapiens)): inactive
- odorant receptor agonist call (OR5K2 (Homo sapiens)): inactive

SMILES: CCCC(O)CC(=O)OCC (centres undefined)
- odorant receptor agonist call (OR5K1 (Homo sapiens)): inactive

SMILES: CC(=O)C(C)O (centres undefined)
- odorant receptor agonist call (OR5K1 (Homo sapiens)): inactive

SMILES: Cc1occc(=O)c1O
- odorant receptor agonist call (OR5K1 (Homo sapiens)): inactive

SMILES: CCCC(=O)C(C)CC (centres undefined)
- odorant receptor agonist call (OR5K1 (Homo sapiens)): inactive

SMILES: CC(CO)CS (centres undefined)
- odorant receptor agonist call (OR5H2): inactive
- odorant receptor agonist call (OR5H6 (Homo sapiens)): inactive
- odorant receptor agonist call (OR5J2 (Homo sapiens)): inactive
- odorant receptor agonist call (OR5K1 (Homo sapiens)): inactive
- odorant receptor agonist call (OR5K2 (Homo sapiens)): inactive

SMILES: CC(=O)c1c(C)c([N+](=O)[O-])c(C(C)(C)C)c([N+](=O)[O-])c1C
- odorant receptor agonist call (OR5H2): inactive
- odorant receptor agonist call (OR5H6 (Homo sapiens)): inactive
- odorant receptor agonist call (OR5H8 (Homo sapiens)): inactive
- odorant receptor agonist call (OR5I1 (Homo sapiens)): inactive
- odorant receptor agonist call (OR5J2 (Homo sapiens)): inactive
- odorant receptor agonist call (OR5K2 (Homo sapiens)): inactive

SMILES: CCCCCCO
- odorant receptor agonist call (OR5K1 (Homo sapiens)): inactive

SMILES: CC(=O)C=CC1=C(C)CCCC1(C)C
- odorant receptor agonist call (OR5K1 (Homo sapiens)): inactive

SMILES: CC1CCCCCCCCCCCCC(=O)C1 (centres undefined)
- odorant receptor agonist call (OR5H2): inactive
- odorant receptor agonist call (OR5H6 (Homo sapiens)): inactive
- odorant receptor agonist call (OR5H8 (Homo sapiens)): inactive
- odorant receptor agonist call (OR5I1 (Homo sapiens)): inactive
- odorant receptor agonist call (OR5J2 (Homo sapiens)): inactive
- odorant receptor agonist call (OR5K2 (Homo sapiens)): inactive
